Test [1] concerns 5637. In words: Growth inhibition against human 5637 cell lines. Type of test: functional, cell-based. Particulars: Homo sapiens. Put shortly:
(§1)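 Cells were grown in RPMI-1640 with 2 g/L NaHCO3 and 10% FCS at 37 °C in 5% CO2, seeded at 1000 cells/well, and dosed 24 h later at five geometric dilutions for 96 h of continuous exposure. Cells were then glutaraldehyde-fixed and stained with crystal violet, with OD read at 570 nm. IC50 was taken from the dose–response data.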

Test [2] has as its system DAN-G. In words: Growth inhibition against human DAN-G cell lines. It counts as functional, cell-based. The following applies: Homo sapiens, DAN-G. An outline of the steps:
as §1

For test [3], the system named is KYSE-510. The test can be described thus: Cytotoxic activity against human KYSE-510 cell line at 20 uM expressed as percent growth value. Type of test: functional. An outline of the steps: (§2)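 Cells in RPMI-1640 with 10% FCS were seeded (1000 cells/well; KYSE-510 500, LCLC-103H 250), then exposed 24 h later for 96 h. Read-out was crystal violet staining of glutaraldehyde-fixed cells at OD 570 nm. Growth (%) = (OD treated − OD at drug addition)/(OD control − OD at drug addition) × 100.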

In test [4] the test system is KYSE-70 cell line. In words: Growth inhibition against human KYSE-70 cell lines. Type of test: functional, cell-based. Particulars: Homo sapiens, KYSE-70. Put shortly: as §1
The test system of test [5] is MCF7. In words: Growth inhibition against human MCF-7 cell lines. Type of test: functional, cell-based. The following applies: Homo sapiens, MCF7. Put shortly:
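MCF-7 was cultured in RPMI-1640 with 2 g/L NaHCO3, 10% FCS, 1 mM pyruvate, MEM salts and amino acids. Plating was 1000 cells/well, then after 24 h, 96 h of continuous exposure at five geometric dilutions. Crystal violet staining of glutaraldehyde-fixed cells was read at 570 nm, and IC50 was derived from the dose–response data.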

Test [6] concerns LCLC-103H cell line. In words: Growth inhibition against human LCLC-103H cell lines. Type of test: functional, cell-based. The following applies: Homo sapiens, LCLC-103H. Put shortly: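 LCLC-103H cells were grown in RPMI-1640 with 2 g/L NaHCO3 and 10% FCS (5% CO2, 37 °C) and plated at 250 cells/well. After 24 h, five geometric dilutions were applied continuously for 96 h. Fixation was with glutaraldehyde, followed by crystal violet staining and OD at 570 nm. IC50 came from the dose–response curves.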

For test [7], the system named is LCLC-103H cell line. The test can be described thus: Cytotoxic activity against human LCLC-103H cell line at 20 uM expressed as percent growth value. Type of test: functional. Put shortly: as §2
The test system of test [8] is RT-112. The test can be described thus: Growth inhibition against human RT-112 cell lines. The following applies: Homo sapiens, RT-112. Type of test: functional, cell-based. Put shortly: as §1
Test [9] has as its system RT-4. In words: Growth inhibition against human RT-4 cell lines. The following applies: Homo sapiens, RT-4. It counts as functional, cell-based. An outline of the steps:
as §1

The subject of test [10] is SISO. The test can be described thus: Cytotoxic activity against human SISO cell line at 20 uM. Type of test: functional. Put shortly: as §2
The test system of test [11] is SISO. The test can be described thus: Growth inhibition against human SISO cell lines. It counts as functional, cell-based. Particulars: Homo sapiens, SISO. Put shortly:
as §1

The subject of test [12] is TERT-RPE1. The test can be described thus: Compound was tested for growth inhibition against human h-TERTRPE1 cell lines. Type of test: functional, cell-based. The following applies: Homo sapiens, RPE-1. An outline of the steps: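 The noncancerous hTERT-immortalized epithelial line h-TERT-RPE1 was grown in DMEM/F-12 with 2 g/L NaHCO3 and 10% FCS (37 °C, 5% CO2) and seeded at 1000 cells/well. Substance was added 24 h later at five geometric dilutions for 96 h continuously. The read-out was crystal violet staining after glutaraldehyde fixation, OD 570 nm, with IC50 from dose–response.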

Test [13] has as its system YAPC. In words: Compound was tested for growth inhibition against human YAPC cell lines. Type of test: functional, cell-based. Particulars: Homo sapiens, YAPC. An outline of the steps: as §1
Test [14] relates to KYSE-520 cell line. The test can be described thus: Growth inhibition against human KYSE-520 cell lines. It counts as functional, cell-based. Particulars: Homo sapiens, KYSE-520. An outline of the steps:
as §1

In test [15] the test system is KYSE-510 (human). The test can be described thus: Growth inhibition against human KYSE-510 cell lines. Particulars: Homo sapiens, KYSE-510.
The test system of test [16] is 5637. In words: Cytotoxic activity against human 5637 cell line at 20 uM expressed as percent growth value. It counts as functional. An outline of the steps: as §2

These results are taken from ChEMBL document CHEMBL1148342, “Synthesis, X-ray crystal structures, stabilities, and in vitro cytotoxic activities of new heteroarylacrylonitriles” (J Med Chem, 2004).

On to `N#C/C(=C\c1ccc([N+](=O)[O-])s1)c1nc2ccccc2[nH]1`, for which the IC50 (usually the concentration needed to halve the response being measured) in test [1] is 150 nM; in test [2] it was 320 nM; in [4], 160 nM; in test [5], 160 nM; in [6], 170 nM; in test [8], 360 nM. Moreover, the IC50 in test [9] was found to be 270 nM; in test [11], 310 nM; in test [12], 390 nM; in [13], 160 nM; in test [14], 110 nM; in [15], 330 nM. The results for the Activity in test [3], in test [7] and in [10] were 20.5, -6.5 and 18, respectively.

As for `N#C/C(=C\c1ccc([N+](=O)[O-])s1)c1n[nH]c(-c2ccccc2)n1`, the IC50 in [1] came to 480 nM; in test [2] it was 420 nM; in [4] it was 350 nM; in [5] it was 680 nM; in test [6] it was 540 nM; in test [8], 830 nM. In addition, the IC50 in [9] is 1030 nM; in [11], 890 nM; in [12] it was 420 nM; in test [13], 320 nM; in test [14], 570 nM; in [15] it was 630 nM. For the same molecule, the Activity is -21.7 in [3], -6.5 in [7] and -9.9 in test [10].

Take `Cc1n[nH]c(/C(C#N)=C/c2cccc([N+](=O)[O-])c2)n1`: the Activity worked out at 94.1 in test [3], 68.8 in test [7] and 98.1 in test [10].

Regarding `Cc1n[nH]c(/C(C#N)=C/c2ccc([N+](=O)[O-])o2)n1`, the IC50 turned out to be 540 nM in test [1]; 1000 nM in test [2]; 660 nM in test [4]; 1470 nM in test [5]; 350 nM in test [6]; 1000 nM in [8]. Moreover, the half-maximal inhibitory concentration (IC50) was found to be 1480 nM in test [9]; 270 nM in [11]; 690 nM in test [12]; 850 nM in [13]; 860 nM in [14]; 900 nM in test [15]. The results for the Activity in test [3], in test [7] and in [10] were -21.3, -8.4 and -8.7, respectively.

With `N#C/C(=C\c1ccc(Cl)s1)c1nc2ccccc2[nH]1`, the values for the Activity in test [16], in test [7] and in [10] were 44.6, 13.4 and 102.2, respectively. The IC50 in test [1] is 22400 nM; in [2], over 20000 nM; in test [6], 1970 nM; in test [9] it was over 20000 nM; in test [11] it was over 20000 nM.

Regarding `COc1cc([C@@H]2c3cc4c(cc3[C@@H](O[C@@H]3O[C@@H]5CO[C@@H](C)O[C@H]5[C@H](O)[C@H]3O)[C@H]3COC(=O)[C@H]23)OCO4)cc(OC)c1O` [ETOPOSIDE], the IC50 in test [1] came to 530 nM; in [2] it was 380 nM; in test [4], 790 nM; in test [5], 540 nM; in test [8], 220 nM; in test [9], 1330 nM. Also, the IC50 in test [11] was determined as 150 nM; in [12], 90 nM; in test [13] it was 1320 nM; in test [14], 410 nM; in test [15], 700 nM.

Regarding `N#C/C(=C\c1ccc([N+](=O)[O-])o1)c1nc2ccccc2[nH]1`, the IC50 in test [1] worked out at 480 nM; in test [2], 690 nM; in test [4], 450 nM; in [5], 650 nM; in [6] it was 410 nM; in test [8], 690 nM. The half-maximal inhibitory concentration (IC50) came out at 990 nM in test [9]; 330 nM in [11]; 600 nM in test [12]; 570 nM in test [13]; 620 nM in [14]; 750 nM in test [15]. Besides, the Activity in test [3] is -21.2; in [7], -8; in test [10] it was -8.2.

Regarding `Cc1n[nH]c(/C(C#N)=C/c2ccc([N+](=O)[O-])s2)n1`, the IC50 stood at 220 nM in test [1]; 570 nM in test [2]; 440 nM in test [4]; 380 nM in test [5]; 330 nM in [6]; 670 nM in test [8]. In addition, the half-inhibitory concentration (IC50) in test [9] was determined as 900 nM; in test [11] it was 510 nM; in test [12] it was 690 nM; in [13], 410 nM; in test [14] it was 600 nM; in [15], 560 nM. The Activity in test [3] was -21.3; in test [7] it was -8.4; in test [10], -8.8.
